# Tests used:
# RAW264.7 [1] = test: Antiinflammatory activity in mouse RAW264.7 cells assessed as inhibition of LPS-induced PGE2 production preincubated for 1 hr followed by LPS challenge for 24 hrs by ELISA method; format: functional, cell-based
# Method in brief: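 RAW 264.7 cells in DMEM with 10% FBS, plated at 2 × 10^5 cells/mL and incubated overnight. Pretreated with compound (15, 30 or 60 μM) for 1 h, then LPS 10 ng/mL for 24 h. PGE2 measured by competitive colorimetric ELISA, TNF-α and IL-6 by ELISA, in diluted medium. NS-398 3 μM as positive control for PGE2. Mean ± SD, three independent experiments; IC50 given for PGE2.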
# RAW264.7 [2] = test: Antiinflammatory activity in mouse RAW264.7 cells assessed as inhibition of LPS-induced nitric oxide production preincubated for 1 hr followed by LPS challenge for 24 hrs by Griess assay; format: functional, cell-based
# Method in brief: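 RAW 264.7 cells plated at 2 × 10^5 cells/mL and incubated overnight. Compound given at 15, 30 or 60 μM for 1 h, then LPS 10 ng/mL for 24 h. Nitrite in the medium measured by Griess reagent (10 min, room temperature, A540) against a NaNO2 standard. L-NIL 20 μM as positive control; IC50 derived; three independent experiments.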
# Rattus norvegicus [3] = test: Antiinflammatory activity in Sprague-Dawley rat assessed as inhibition of croton oil-induced ear edema at 100 mg/kg, po administered 1 hr before croton oil challenge measured after 3 hrs post challenge; format: functional
# Method in brief: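 Croton-oil ear edema in male SD rats: ibuprofen 100 mg/kg p.o. given as reference. Croton oil (5% in 100 μL acetone) applied to the right ear, acetone to the left. Thickness of 6 mm ear punches measured 3 h after application; seven rats per group.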
# Rattus norvegicus [4] = test: Antiinflammatory activity in Sprague-Dawley rat assessed as reduction in carrageenan induced paw edema at 100 mg/kg, po administered 1 hr before carrageenan challenge measured at 3 hrs post challenge; format: functional
# Method in brief: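 Carrageenan paw edema in SD rats: ibuprofen 100 mg/kg p.o. as reference. Carrageenan (1% in saline, 0.1 mL) injected into the right hind paw. Volume measured by plethysmometer at 1, 3 and 5 h; seven rats per group.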
SMILES,IC50 (RAW264.7 [1]) [µM],IC50 (RAW264.7 [2]) [µM],inhibition in vivo at 100 mg/kg (Rattus norvegicus [3]) [%],inhibition in vivo at 100 mg/kg (Rattus norvegicus [4]) [%]
Cc1cc(=O)c2c(O)cc(O)c([C@@H]3O[C@H](CO)[C@@H](O)[C@H](O)[C@H]3O)c2o1,46,> 60,,
CC(C)Cc1ccc(C(C)C(=O)O)cc1 (centres undefined) [IBUPROFEN],,,78.2,68

# Reference: ChEMBL document CHEMBL4477178, “Biflorin, Isolated from the Flower Buds of Syzygium aromaticum L., Suppresses LPS-Induced Inflammatory Mediators via STAT1 Inactivation in Macrophages and Protects Mice from Endotoxin Shock” (J Nat Prod, 2016)
